From ChEMBL document CHEMBL2331476, “A novel semisynthetic flavonoid 7-O-galloyltaxifolin upregulates heme oxygenase-1 in RAW264.7 cells via MAPK/Nrf2 pathway” (J Med Chem, 2013)
Active and inactive are the calls of the source. The calls are words filed in the database; no cut-off is given here.

Experiments:
Type in all cases: cell-based
[1] = molecular target: T1, Nuclear factor erythroid 2-related factor 2 (Mus musculus) (UniProt Q60795); experiment: Activation of Nrf2 in mouse RAW264.7 cells assessed as induction of Hmox1 mRNA expression at 50 uM after 6 hrs by real-time PCR analysis in presence of […] N-acetyl-L-cysteine
T1 sequence (whole entry): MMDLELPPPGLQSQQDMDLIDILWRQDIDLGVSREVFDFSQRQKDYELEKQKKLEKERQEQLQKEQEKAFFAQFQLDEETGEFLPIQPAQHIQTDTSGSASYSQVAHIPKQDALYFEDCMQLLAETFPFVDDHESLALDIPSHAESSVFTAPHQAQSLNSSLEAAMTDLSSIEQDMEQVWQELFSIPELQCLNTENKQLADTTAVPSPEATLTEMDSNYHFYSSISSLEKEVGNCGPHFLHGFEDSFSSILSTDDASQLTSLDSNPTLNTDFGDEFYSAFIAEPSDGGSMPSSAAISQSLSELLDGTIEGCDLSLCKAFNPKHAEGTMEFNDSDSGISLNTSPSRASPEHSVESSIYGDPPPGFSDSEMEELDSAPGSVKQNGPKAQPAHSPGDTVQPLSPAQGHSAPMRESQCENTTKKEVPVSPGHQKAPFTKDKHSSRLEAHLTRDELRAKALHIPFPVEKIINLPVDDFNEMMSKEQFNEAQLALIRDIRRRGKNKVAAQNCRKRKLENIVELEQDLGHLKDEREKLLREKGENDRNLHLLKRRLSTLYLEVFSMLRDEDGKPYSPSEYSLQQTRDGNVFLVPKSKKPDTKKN

[2] = molecular target: T2, Mitogen-activated protein kinase 9/10 (Mus musculus) (UniProt Q9WTU6+Q61831); experiment: Activation of JNK2/3 in mouse RAW264.7 cells assessed as phosphorylation at 50 uM after 30 mins by Western blotting analysis
T2 sequence (Q61831 whole entry, looked up): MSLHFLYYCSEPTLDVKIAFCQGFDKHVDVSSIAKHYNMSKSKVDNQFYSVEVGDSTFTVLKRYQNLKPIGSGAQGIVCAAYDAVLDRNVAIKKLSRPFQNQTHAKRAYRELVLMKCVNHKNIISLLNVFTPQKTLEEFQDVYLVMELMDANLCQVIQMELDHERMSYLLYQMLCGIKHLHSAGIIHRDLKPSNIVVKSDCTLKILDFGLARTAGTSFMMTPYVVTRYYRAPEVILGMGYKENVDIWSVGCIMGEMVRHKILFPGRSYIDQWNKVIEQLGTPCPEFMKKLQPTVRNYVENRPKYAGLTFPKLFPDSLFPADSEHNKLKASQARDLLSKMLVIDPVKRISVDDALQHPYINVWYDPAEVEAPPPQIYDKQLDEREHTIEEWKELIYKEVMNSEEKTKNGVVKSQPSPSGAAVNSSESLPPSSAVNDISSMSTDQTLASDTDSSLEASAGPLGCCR
T2 sequence (Q9WTU6 whole entry, looked up): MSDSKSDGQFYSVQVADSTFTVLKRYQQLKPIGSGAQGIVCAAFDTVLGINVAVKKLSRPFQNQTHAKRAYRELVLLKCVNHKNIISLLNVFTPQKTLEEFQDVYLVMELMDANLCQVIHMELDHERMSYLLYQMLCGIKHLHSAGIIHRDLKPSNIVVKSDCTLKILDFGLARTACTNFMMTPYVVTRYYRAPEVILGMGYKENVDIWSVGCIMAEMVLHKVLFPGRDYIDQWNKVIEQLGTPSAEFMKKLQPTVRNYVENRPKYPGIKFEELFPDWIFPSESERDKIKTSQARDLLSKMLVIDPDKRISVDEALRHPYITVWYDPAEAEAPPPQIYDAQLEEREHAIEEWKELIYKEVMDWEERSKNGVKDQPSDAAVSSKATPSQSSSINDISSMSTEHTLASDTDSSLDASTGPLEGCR
Outline: (§1)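 Serum-starved RAW264.7 cells exposed in serum-free medium for 30 min to 4 h; 5 μM anisomycin for 30 min as positive control. Whole-cell lysates (30 μg/lane) blotted for JNKs dually phosphorylated at Thr183/Tyr185 and total JNKs, chemiluminescent detection.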

RAW264.7 = experiment: Cytotoxicity against mouse RAW264.7 cells assessed as decreased cell viability at 50 uM after 6 hrs by MTT assay; conditions: raw264.7, 6 h
Outline: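 Serum-starved RAW264.7 cells exposed 6 h at 10 or 50 μM; 0.1% DMSO control (100% viability), 1.5% Triton X-100 positive control. Cells washed and incubated 2 h at 37 °C with 0.5 mg/mL MTT in serum-free medium. Formazan dissolved in DMSO, A540 read, viability relative to DMSO-treated cells.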

[3] = molecular target: T1, Nuclear factor erythroid 2-related factor 2 (Mus musculus); experiment: Activation of Nrf2 in mouse RAW264.7 cells assessed as reduction of KEAP1 protein level at 10 to 50 uM after 6 hrs by Western blotting analysis
Outline: (§2)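 Whole-cell lysates (20 μg/lane) from serum-starved RAW264.7 cells given 10-50 μM for 6 h or 50 μM for 1-6 h in serum-free medium, 0.1% DMSO vehicle. Keap1 and actin detected by chemiluminescent Western blot; Keap1 band intensity normalized to actin, mean of three experiments.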

[4] = molecular target: T1, Nuclear factor erythroid 2-related factor 2 (Mus musculus); experiment: Activation of Nrf2 in mouse RAW264.7 cells assessed as reduction of KEAP1 protein level at 50 uM after 1 to 6 hr by Western blotting analysis; conditions: TDE = time-dependent effect; outline: as §2
[5] = molecular target: Mitogen-activated protein kinase 1 (Mus musculus) (UniProt P63085); experiment: Activation of ERK2 in mouse RAW264.7 cells assessed as phosphorylation at Thr185/Tyr187 at 50 uM after 30 mins by Western blotting analysis
Sequence of Mitogen-activated protein kinase 1 (Mus musculus) (P63085 whole entry): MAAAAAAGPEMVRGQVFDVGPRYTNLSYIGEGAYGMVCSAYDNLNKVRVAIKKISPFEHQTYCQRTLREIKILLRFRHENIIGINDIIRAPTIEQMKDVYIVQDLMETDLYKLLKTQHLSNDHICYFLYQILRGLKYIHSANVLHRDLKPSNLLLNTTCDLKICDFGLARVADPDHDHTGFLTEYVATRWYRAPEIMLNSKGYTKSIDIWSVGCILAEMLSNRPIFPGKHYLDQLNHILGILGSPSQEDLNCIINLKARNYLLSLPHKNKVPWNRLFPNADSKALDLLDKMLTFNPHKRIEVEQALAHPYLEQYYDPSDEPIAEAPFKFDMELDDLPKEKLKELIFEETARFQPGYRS
Outline: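 RAW264.7 cells (passage 5-25) seeded at 1 × 10⁵ cells/cm², serum-starved overnight, then exposed in serum-free medium for 30 min to 3 h; 0.1% DMSO vehicle; 75 ng/mL EGF for 30 min as positive control. Whole-cell lysates (20 μg/lane) on 10% SDS-PAGE, blotted for phospho-ERK1 (Thr202/Tyr204), phospho-ERK2 (Thr185/Tyr187) and total ERK1/2, chemiluminescent detection.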

[6] = molecular target: T1, Nuclear factor erythroid 2-related factor 2 (Mus musculus); experiment: Activation of Nrf2 in mouse RAW264.7 cells assessed as upregulation of HO1 protein expression at 50 uM after 6 hrs by Western blotting analysis relative to untreated control
Outline: (§3)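 HO-1 protein in whole-cell lysates (20 μg/lane) of serum-starved RAW264.7 cells after 6 h at 10-50 μM or 50 μM for 1-6 h in serum-free medium, 0.1% DMSO control. Chemiluminescent Western blot; HO-1 densitometry normalized to actin, mean of three experiments.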

[7] = molecular target: Mitogen-activated protein kinase 8 (Mus musculus) (UniProt Q91Y86); experiment: Activation of JNK1 in mouse RAW264.7 cells assessed as phosphorylation at Thr183/Tyr185 at 50 uM after 30 mins to 4 hrs by Western blotting analysis; conditions: TDE = time-dependent effect; outline: as §1
Sequence of Mitogen-activated protein kinase 8 (Mus musculus) (Q91Y86 whole entry): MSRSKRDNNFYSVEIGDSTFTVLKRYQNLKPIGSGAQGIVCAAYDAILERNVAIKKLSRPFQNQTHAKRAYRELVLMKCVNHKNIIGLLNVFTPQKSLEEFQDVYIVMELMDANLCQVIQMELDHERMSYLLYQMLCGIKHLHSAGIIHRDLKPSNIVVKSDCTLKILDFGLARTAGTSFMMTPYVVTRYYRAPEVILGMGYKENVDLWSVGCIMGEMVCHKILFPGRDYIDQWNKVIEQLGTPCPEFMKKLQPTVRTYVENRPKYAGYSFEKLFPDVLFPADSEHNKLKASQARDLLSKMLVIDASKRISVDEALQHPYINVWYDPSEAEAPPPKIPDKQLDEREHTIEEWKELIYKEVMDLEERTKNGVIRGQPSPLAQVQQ

[8] = molecular target: T2, Mitogen-activated protein kinase 9/10 (Mus musculus); experiment: Activation of JNK2/3 in mouse RAW264.7 cells assessed as phosphorylation at 50 uM after 30 mins to 4 hrs by Western blotting analysis; conditions: TDE = time-dependent effect; outline: as §1
[9] = molecular target: T1, Nuclear factor erythroid 2-related factor 2 (Mus musculus); experiment: Activation of Nrf2 in mouse RAW264.7 cells assessed as reduction of KEAP1 protein level at 50 uM after 3 hrs by Western blotting analysis; outline: as §2
[10] = molecular target: T1, Nuclear factor erythroid 2-related factor 2 (Mus musculus); experiment: Activation of Nrf2 in mouse RAW264.7 cells assessed as upregulation of HO1 protein expression at 25 uM after 6 hrs by Western blotting analysis; outline: as §3
[11] = molecular target: T1, Nuclear factor erythroid 2-related factor 2 (Mus musculus); experiment: Activation of Nrf2 in mouse RAW264.7 cells assessed as upregulation of HO1 protein expression at 10 uM after 6 hrs by Western blotting analysis; outline: as §3
[12] = molecular target: T1, Nuclear factor erythroid 2-related factor 2 (Mus musculus); experiment: Activation of Nrf2 in mouse RAW264.7 cells assessed as upregulation of Hmox1 gene expression at 25 uM after 6 hrs by real-time PCR analysis relative to GAPDH mRNA expression
Outline: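 RAW264.7 cells treated 6 h in serum-free medium, 0.1% DMSO control. Total RNA (2 μg) reverse transcribed; TaqMan qPCR for Hmox1 and Gapdh, 40 cycles. Relative expression by 2^−ΔΔCT, normalized to Gapdh; mean ± SD of three experiments.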

[13] = molecular target: T1, Nuclear factor erythroid 2-related factor 2 (Mus musculus); experiment: Activation of Nrf2 in mouse RAW264.7 cells assessed as upregulation of HO1 protein expression at 50 uM after 3 hrs by Western blotting analysis; outline: as §3
[14] = molecular target: T1, Nuclear factor erythroid 2-related factor 2 (Mus musculus); experiment: Activation of Nrf2 in mouse RAW264.7 cells assessed as cytosolic accumulation at 25 uM after 3 hrs by Western blotting analysis
Outline: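 Serum-starved RAW264.7 cells treated 30 min to 3 h (10-50 μM for 3 h, or 50 μM time course); 0.1% DMSO control, 50 μM quercetin positive control. Cytosolic fraction from hypotonic HEPES pH 7.9 buffer with 0.1% NP-40; nuclear fraction by 420 mM NaCl extraction. 30 μg/lane blotted for Nrf2 and actin; Nrf2/actin densitometry, mean of three experiments.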

[15] = molecular target: T1, Nuclear factor erythroid 2-related factor 2 (Mus musculus); experiment: Activation of Nrf2 in mouse RAW264.7 cells assessed as upregulation of HO1 protein expression at 50 uM after 6 hrs by Western blotting analysis; outline: as §3

Activity [1]: inactive | Activity [2]: Active | Activity [3]: Dose-dependent effect | Activity [4]: tde | Activity [5]: Active | fold change (FC) [6]: 2.5 | Activity [7]: tde | Activity [8]: tde | Activity [9]: Active | fold change (FC) [10]: 1.6 | fold change (FC) [11]: 1.1 | fold change (FC) [12]: 4.8 | fold change (FC) [13]: 1.3 | Activity [14]: Active | fold change (FC) [15]: 2.3
Structure (SMILES): O=C(Oc1cc(O)c2c(c1)O[C@H](c1ccc(O)c(O)c1)[C@@H](O)C2=O)c1cc(O)c(O)c(O)c1
Activity (RAW264.7): 72%
